Assay [1] relates to HT-29. The assay can be described thus: Cytotoxicity against human HT-29 cells at 0.64 ug/ml after 24 hrs by MTT assay. It counts as functional. The gist of the method:
(§1)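 HT-29 cells grown in McCoy's 5A with 10% FBS and penicillin/streptomycin at 37 °C, 5% CO2. Treated 24 h with 0.64, 1.6, 6.4, 16, 32 or 80 µg/mL (DMSO stock diluted in medium). MTT added, absorbance read at 540 nm. Viability taken relative to untreated control (100%); IC50 calculated. Four wells per concentration, three repeat experiments.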

The test system of assay [2] is HT-29. As to the kind of experiment: Cytotoxicity against human HT-29 cells at 1.6 ug/ml after 24 hrs by MTT assay. The class given is functional. The essentials:
as §1

Assay [3] concerns HT-29. The assay can be described thus: Cytotoxicity against human HT-29 cells at 6.4 ug/ml after 24 hrs by MTT assay. It counts as functional. The essentials: as §1
Assay [4] concerns HT-29. The assay can be described thus: Cytotoxicity against human HT-29 cells at 16 ug/ml after 24 hrs by MTT assay. The class given is functional. The essentials: as §1
The test system of assay [5] is HT-29. The assay can be described thus: Cytotoxicity against human HT-29 cells at 32 ug/ml after 24 hrs by MTT assay. It counts as functional. The essentials:
as §1

Assay [6] relates to HT-29. The assay can be described thus: Cytotoxicity against human HT-29 cells at 80 ug/ml after 24 hrs by MTT assay. The class given is functional. The essentials:
as §1

Assay [7] deals with HT-29. The assay can be described thus: Cytotoxicity against human HT-29 cells after 24 hrs by MTT assay. The class given is functional, cell-based. The note with it: HT-29, 24 h. The essentials:
as §1

In assay [8] the test system is MCF7. As to the kind of experiment: Cytotoxicity against human MCF7 cells at 0.64 ug/ml after 24 hrs by MTT assay. It counts as functional. The essentials:
(§2)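 MCF-7 cells grown in DMEM with 1 mM pyruvate, 10 µg/mL insulin, 10% FBS and penicillin/streptomycin at 37 °C, 5% CO2. Exposed 24 h to 0.64–80 µg/mL (DMSO stocks diluted in medium). MTT added, A540 measured. Percent viability relative to untreated cells; IC50 derived. Three experiments with four wells per concentration.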

For assay [9], the system named is MCF7. The assay can be described thus: Cytotoxicity against human MCF7 cells at 1.6 ug/ml after 24 hrs by MTT assay. The class given is functional. The essentials: as §2
In assay [10] the test system is MCF7. The assay can be described thus: Cytotoxicity against human MCF7 cells at 6.4 ug/ml after 24 hrs by MTT assay. The class given is functional. The gist of the method:
as §2

The test system of assay [11] is MCF7. As to the kind of experiment: Cytotoxicity against human MCF7 cells at 16 ug/ml after 24 hrs by MTT assay. It counts as functional. The essentials: as §2
The subject of assay [12] is MCF7. The assay can be described thus: Cytotoxicity against human MCF7 cells at 32 ug/ml after 24 hrs by MTT assay. It counts as functional. The essentials: as §2
For assay [13], the system named is MCF7. The assay can be described thus: Cytotoxicity against human MCF7 cells at 80 ug/ml after 24 hrs by MTT assay. It counts as functional. The essentials:
as §2

In assay [14] the test system is MCF7. As to the kind of experiment: Cytotoxicity against human MCF7 cells after 24 hrs by MTT assay. It counts as functional, cell-based. The note with it: MCF7, 24 h. The gist of the method: as §2
The subject of assay [15] is HT-29. As to the kind of experiment: Inhibition of DNA synthesis in human HT-29 cells by BrdU incorporation assay. It counts as functional, cell-based. Particulars: TDE = time-dependent effect. The gist of the method:
(§3)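 HT-29 cells (McCoy's 5A, 10% FBS) seeded at 1 × 10^3 cells/mL. Exposed to three concentrations for 24 h and 48 h at 37 °C, with DMSO solvent control. BrdU label for 2 h, then fixation and anti-BrdU-POD for 90 min. Substrate colour read at 492 nm with blank subtracted. Triplicate wells, three experiments.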

Assay [16] concerns MCF7. As to the kind of experiment: Inhibition of DNA synthesis in human MCF7 cells by BrdU incorporation assay. Particulars: TDE = time-dependent effect. The class given is functional, cell-based. The gist of the method: (§4)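 MCF-7 cells (DMEM, pyruvate, insulin, 10% FBS) seeded at 1 × 10^3 cells/mL. Treated at three concentrations for 24 h or 48 h at 37 °C against DMSO control. Labelled with BrdU for 2 h, fixed, then anti-BrdU-POD for 90 min. Colorimetric substrate read at 492 nm after blank subtraction. Triplicate wells, repeated three times.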

The test system of assay [17] is HT-29. The assay can be described thus: Inhibition of DNA synthesis in human HT-29 cells after 48 hrs by BrdU incorporation assay. The class given is functional, cell-based. The gist of the method:
as §3

In assay [18] the test system is MCF7. The assay can be described thus: Inhibition of DNA synthesis in human MCF7 cells after 48 hrs by BrdU incorporation assay. It counts as functional, cell-based. The gist of the method:
as §4

For assay [19], the system named is HT-29. As to the kind of experiment: Induction of apoptosis in human HT-29 cells assessed as DNA fragmentation after 24 hrs by gel electrophoresis.

The values below come from ChEMBL document CHEMBL1208663, “Synthesis of 2-substituted-N-[4-(1-methyl-4,5-diphenyl-1H-imidazole-2-yl)phenyl]acetamide derivatives and evaluation of their anticancer activity” (Eur J Med Chem, 2010).

Molecules are shown by their SMILES. Converted amounts (≈) assume the structure as drawn. The source made the active and inactive calls. No cut-off for these calls is given here.

On to `Cn1nnnc1SCC(=O)Nc1ccc(-c2nc(-c3ccccc3)c(-c3ccccc3)n2C)cc1`, for which the Activity is 38% in the assay with HT-29 [1]; 49.8% with HT-29 [2]; 60.6% with HT-29 [3]; 72.5% in the assay on HT-29 [4]; 84% in the assay on HT-29 [5]; 89% in the assay on HT-29 [6]. Also, the Activity was 21.9% in the assay with MCF7 [8]; 34.3% in the assay on MCF7 [9]; 55.9% in the assay with MCF7 [10]; 63.7% in the assay on MCF7 [11]; 77.5% in the assay with MCF7 [12]; 77.7% with MCF7 [13]. In addition, the IC50 in the assay on HT-29 [7] is 1.6 µg/mL (≈ 3.32 µM); in the assay on MCF7 [14] it was 4.5 µg/mL (≈ 9.34 µM). Further, the inhibition result in the assay with HT-29 [15] is “tde”; in the assay on MCF7 [16] it was “tde”; in the assay with HT-29 [17], “Dose-dependent effect”; with MCF7 [18], “Dose-dependent effect”. Also, the result in the assay with HT-29 [19] was Active.
On to `Cn1c(-c2ccc(NC(=O)CSc3nc4ccccc4o3)cc2)nc(-c2ccccc2)c1-c1ccccc1`, for which the Activity with HT-29 [1] came to 24.8%; with HT-29 [2], 41%; in the assay on HT-29 [3] it was 44.9%; in the assay on HT-29 [4] it was 56.2%; in the assay with HT-29 [5], 79.3%; with HT-29 [6], 81.5%. Besides, the Activity with MCF7 [8] came to 18.7%; in the assay on MCF7 [9], 27.4%; in the assay with MCF7 [10] it was 42.3%; with MCF7 [11], 56%; in the assay on MCF7 [12] it was 71.5%; in the assay on MCF7 [13], 76.3%. In addition, the IC50 in the assay on HT-29 [7] amounted to 11 µg/mL (≈ 21.3 µM); in the assay with MCF7 [14], 11.2 µg/mL (≈ 21.7 µM). Further, the inhibition result was “tde” in the assay on HT-29 [15], “tde” in the assay on MCF7 [16], “Dose-dependent effect” with HT-29 [17] and “Dose-dependent effect” with MCF7 [18]. In the assay with HT-29 [19], the outcome was inactive.
Turning to `Cn1cnnc1SCC(=O)Nc1ccc(-c2nc(-c3ccccc3)c(-c3ccccc3)n2C)cc1`, the Activity was determined as 32% in the assay on HT-29 [1]; 40.8% with HT-29 [2]; 43.1% in the assay on HT-29 [3]; 59.1% with HT-29 [4]; 86.1% with HT-29 [5]; 88% with HT-29 [6]. Moreover, the Activity in the assay on MCF7 [8] worked out at 33.1%; in the assay with MCF7 [9], 42.8%; in the assay on MCF7 [10], 59.2%; in the assay on MCF7 [11] it was 61.2%; with MCF7 [12], 89.2%; in the assay on MCF7 [13], 89.3%. Moreover, the IC50 in the assay on HT-29 [7] was 10.7 µg/mL (≈ 22.3 µM); with MCF7 [14] it was 3.2 µg/mL (≈ 6.66 µM). In addition, the inhibition result is “tde” in the assay with HT-29 [15], “tde” in the assay with MCF7 [16], “Dose-dependent effect” with HT-29 [17] and “Dose-dependent effect” in the assay on MCF7 [18]. In addition, the outcome in the assay on HT-29 [19] was Active.
As to `Cc1nnc(SCC(=O)Nc2ccc(-c3nc(-c4ccccc4)c(-c4ccccc4)n3C)cc2)s1`, the Activity is listed as 34.8% in the assay with HT-29 [1]; 39.9% in the assay on HT-29 [2]; 73% with HT-29 [3]; 83.3% in the assay with HT-29 [4]; 87.1% in the assay on HT-29 [5]; 90.5% in the assay with HT-29 [6]. The Activity in the assay on MCF7 [8] worked out at 35.1%; with MCF7 [9], 37.5%; in the assay on MCF7 [10], 67.8%; in the assay with MCF7 [11], 74.9%; with MCF7 [12], 83.4%; in the assay on MCF7 [13], 85.2%. Also, the results for the IC50 with HT-29 [7] and in the assay with MCF7 [14] were 2.7 µg/mL (≈ 5.43 µM) and 3.2 µg/mL (≈ 6.43 µM), respectively. Also, the inhibition result with HT-29 [15] is “tde”; in the assay on MCF7 [16], “tde”; in the assay with HT-29 [17], “Dose-dependent effect”; in the assay with MCF7 [18], “Dose-dependent effect”. Moreover, the result with HT-29 [19] was Active.
